Measured values from ChEMBL document CHEMBL3627681, “Synthesis and biological evaluation of 1,3-diaryl pyrazole derivatives as potential antibacterial and anti-inflammatory agents” (2015).
In brackets after ≈: the same amount, converted by molar mass.

How the values were obtained:
Staphylococcus aureus [1] = experiment: Antibacterial activity against Staphylococcus aureus RN4220 after 24 hrs by two-fold serial dilution method; assay type: functional; conditions: RN4220, 24 h
Outline: (§1)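 Broth microdilution in Mueller-Hinton broth. Bacteria grown to mid-log phase, diluted 1000-fold, and inoculated at 10⁵ CFU/mL. Test compounds in DMSO, final DMSO not above 0.05%, final concentrations 64-0.5 µg/mL. Incubation 24 h at 37 °C, growth read as absorbance at 650 nm. MIC taken as the lowest concentration giving complete growth inhibition. Run three times.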

Staphylococcus aureus [2] = experiment: Antibacterial activity against Staphylococcus aureus 209 after 24 hrs by two-fold serial dilution method; assay type: functional; conditions: Staphylococcus aureus, 209, 24 h; outline: as §1
Staphylococcus aureus [3] = experiment: Antibacterial activity against Staphylococcus aureus 503 after 24 hrs by two-fold serial dilution method; assay type: functional; conditions: Staphylococcus aureus, 503, 24 h; outline: as §1
Streptococcus mutans = experiment: Antibacterial activity against Streptococcus mutans 3065 after 24 hrs by two-fold serial dilution method; assay type: functional; conditions: Streptococcus mutans, 3065, 24 h
Outline: (§2)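 Broth microdilution in Mueller-Hinton broth over final concentrations of 64–0.5. Bacteria were grown to mid-log phase and diluted 1000-fold, then inoculated at 10⁵ CFU/mL. Compounds were dissolved in DMSO, with final DMSO at most 0.05%. Plates were incubated 24 h at 37 °C and growth read as absorbance at 650 nm. MIC is the concentration giving complete growth inhibition. Three independent runs.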

Escherichia coli [4] = experiment: Antibacterial activity against Escherichia coli KCTC 1924 after 24 hrs by two-fold serial dilution method; assay type: functional; conditions: KCTC 1924, 24 h; outline: as §2
Escherichia coli [5] = experiment: Antibacterial activity against Escherichia coli CCARM 1356 after 24 hrs by two-fold serial dilution method; assay type: functional; conditions: CCARM 1356, 24 h; outline: as §2
Pseudomonas aeruginosa [6] = experiment: Antibacterial activity against Pseudomonas aeruginosa 2742 after 24 hrs by two-fold serial dilution method; assay type: functional; conditions: Pseudomonas aeruginosa, 2742, 24 h; outline: as §2
Pseudomonas aeruginosa [7] = experiment: Antibacterial activity against Pseudomonas aeruginosa 2004 after 24 hrs by two-fold serial dilution method; assay type: functional; conditions: Pseudomonas aeruginosa, 2004, 24 h; outline: as §2
Salmonella typhimurium = experiment: Antibacterial activity against Salmonella typhimurium 2421 after 24 hrs by two-fold serial dilution method; assay type: functional, Salmonella enterica subsp. enterica serovar Typhimurium; conditions: Salmonella enterica, 2421, 24 h; outline: as §2
Candida albicans = experiment: Antifungal activity against Candida albicans 7535 by two-fold serial dilution method; assay type: functional
Staphylococcus aureus [8] = experiment: Antibacterial activity against methicillin-resistant Staphylococcus aureus CCARM 3167 after 24 hrs by two-fold serial dilution method; assay type: functional; conditions: CCARM 3167, 24 h; outline: as §1
Staphylococcus aureus [9] = experiment: Antibacterial activity against methicillin-resistant Staphylococcus aureus CCARM 3506 after 24 hrs by two-fold serial dilution method; assay type: functional; conditions: CCARM 3506, 24 h; outline: as §1
Staphylococcus aureus [10] = experiment: Antibacterial activity against quinolone-resistant Staphylococcus aureus CCARM 3505 after 24 hrs by two-fold serial dilution method; assay type: functional; conditions: CCARM 3505, 24 h; outline: as §1
Staphylococcus aureus [11] = experiment: Antibacterial activity against quinolone-resistant Staphylococcus aureus CCARM 3519 after 24 hrs by two-fold serial dilution method; assay type: functional; conditions: CCARM 3519, 24 h; outline: as §1
Mus musculus = experiment: Antiinflammatory activity in mouse assessed as inhibition of xylene-induced ear edema at 50 mg/kg, ip administered 30 mins before xylene challenge relative to control; assay type: functional
Outline: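 Mice received compound freshly dissolved in DMSO, 50 mg/kg ip at 0.05 mL/20 g body weight; vehicle controls got DMSO alone. After 30 min, 20 µL xylene was applied to the right ear. After a further 30 min, 7 mm plugs were cut from treated and untreated ears and edema taken as their weight difference. Result is % edema reduction versus vehicle controls.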

| Compound | MIC (Staphylococcus aureus [1]) [µg/mL] | MIC (Staphylococcus aureus [2]) [µg/mL] | MIC (Staphylococcus aureus [3]) [µg/mL] | MIC (Streptococcus mutans) [µg/mL] | MIC (Escherichia coli [4]) [µg/mL] | MIC (Escherichia coli [5]) [µg/mL] | MIC (Pseudomonas aeruginosa [6]) [µg/mL] | MIC (Pseudomonas aeruginosa [7]) [µg/mL] | MIC (Salmonella typhimurium) [µg/mL] | MIC (Candida albicans) [µg/mL] | MIC (Staphylococcus aureus [8]) [µg/mL] | MIC (Staphylococcus aureus [9]) [µg/mL] | MIC (Staphylococcus aureus [10]) [µg/mL] | MIC (Staphylococcus aureus [11]) [µg/mL] | inhibition in vivo at 50 mg/kg (Mus musculus) [%] |
| --- | --- | --- | --- | --- | --- | --- | --- | --- | --- | --- | --- | --- | --- | --- | --- |
| N=C(N)N/N=C/c1cn(-c2ccc([N+](=O)[O-])cc2[N+](=O)[O-])nc1-c1ccccc1 | 8 (≈ 20.3 µM) | 8 (≈ 20.3 µM) | 8 (≈ 20.3 µM) | 16 (≈ 40.6 µM) | 8 (≈ 20.3 µM) | 16 (≈ 40.6 µM) | > 64 | > 64 | 16 (≈ 40.6 µM) | 4 (≈ 10.1 µM) | 8 (≈ 20.3 µM) | 8 (≈ 20.3 µM) | 8 (≈ 20.3 µM) | 8 (≈ 20.3 µM) | 86.9 |
| CC(C)Cc1ccc(C(C)C(=O)O)cc1 (stereo not drawn) [IBUPROFEN] |  |  |  |  |  |  |  |  |  |  |  |  |  |  | 29.6 |
| COc1c(N2CCNC(C)C2)c(F)cc2c(=O)c(C(=O)O)cn(C3CC3)c12 (stereo not drawn) [GATIFLOXACIN] | 0.25 (≈ 0.666 µM) | 2 (≈ 5.33 µM) | 2 (≈ 5.33 µM) | 0.5 (≈ 1.33 µM) | 2 (≈ 5.33 µM) | 16 (≈ 42.6 µM) | 1 (≈ 2.66 µM) | 1 (≈ 2.66 µM) | 0.5 (≈ 1.33 µM) | 0.5 (≈ 1.33 µM) | 2 (≈ 5.33 µM) | 2 (≈ 5.33 µM) | 8 (≈ 21.3 µM) | 4 (≈ 10.7 µM) |  |
| O=C(N/N=C/c1cn(-c2ccc([N+](=O)[O-])cc2[N+](=O)[O-])nc1-c1cccc(Cl)c1)c1ccco1 | > 64 | > 64 | > 64 | > 64 | > 64 | > 64 | > 64 | > 64 | > 64 | > 64 | > 64 | > 64 | > 64 | > 64 | 26.2 |
| CCC(C)n1ncn(-c2ccc(N3CCN(c4ccc(OCC5COC(Cn6cncn6)(c6ccc(Cl)cc6Cl)O5)cc4)CC3)cc2)c1=O (stereo not drawn) [ITRACONAZOLE] |  |  |  |  |  |  |  |  |  | 0.06 (≈ 0.085 µM) |  |  |  |  |  |
| O=C(N/N=C/c1cn(-c2ccc([N+](=O)[O-])cc2[N+](=O)[O-])nc1-c1cccc(Br)c1)c1ccco1 | > 64 | > 64 | > 64 | > 64 | > 64 | > 64 | > 64 | > 64 | > 64 | > 64 | > 64 | > 64 | > 64 | > 64 | 25.3 |
| O=C(N/N=C/c1cn(-c2ccc([N+](=O)[O-])cc2[N+](=O)[O-])nc1-c1ccccc1F)c1ccco1 | > 64 | > 64 | > 64 | > 64 | > 64 | > 64 | > 64 | > 64 | > 64 | > 64 | > 64 | > 64 | > 64 | > 64 | 28 |
| N=C(N)N/N=C/c1cn(-c2ccc([N+](=O)[O-])cc2[N+](=O)[O-])nc1-c1ccccc1Br | 4 (≈ 8.45 µM) | 8 (≈ 16.9 µM) | 4 (≈ 8.45 µM) | 16 (≈ 33.8 µM) | 4 (≈ 8.45 µM) | 16 (≈ 33.8 µM) | > 64 | > 64 | 16 (≈ 33.8 µM) | 2 (≈ 4.23 µM) | 4 (≈ 8.45 µM) | 4 (≈ 8.45 µM) | 4 (≈ 8.45 µM) | 8 (≈ 16.9 µM) | 78.1 |
| OC(Cn1cncn1)(Cn1cncn1)c1ccc(F)cc1F [FLUCONAZOLE] |  |  |  |  |  |  |  |  |  | 1 (≈ 3.27 µM) |  |  |  |  |  |
| COc1c(N2C[C@@H]3CCCN[C@@H]3C2)c(F)cc2c(=O)c(C(=O)O)cn(C3CC3)c12 [MOXIFLOXACIN] | 0.25 (≈ 0.623 µM) |  | 2 (≈ 4.98 µM) | 0.25 (≈ 0.623 µM) |  | 128 (≈ 319 µM) |  | 2 (≈ 4.98 µM) | 0.5 (≈ 1.25 µM) | 0.5 (≈ 1.25 µM) |  |  |  | 4 (≈ 9.96 µM) |  |
| N=C(N)N/N=C/c1cn(-c2ccc([N+](=O)[O-])cc2[N+](=O)[O-])nc1-c1ccccc1Cl | 4 (≈ 9.33 µM) | 8 (≈ 18.7 µM) | 4 (≈ 9.33 µM) | 16 (≈ 37.3 µM) | 4 (≈ 9.33 µM) | 16 (≈ 37.3 µM) | > 64 | > 64 | 8 (≈ 18.7 µM) | 2 (≈ 4.66 µM) | 4 (≈ 9.33 µM) | 4 (≈ 9.33 µM) | 4 (≈ 9.33 µM) | 8 (≈ 18.7 µM) | 84.6 |
| Cc1onc(-c2ccccc2)c1C(=O)N[C@@H]1C(=O)N2[C@@H]1SC(C)(C)[C@@H]2C(=O)O [OXACILLIN] |  |  |  |  |  |  |  |  |  |  | > 64 | > 64 | 1 (≈ 2.49 µM) | 1 (≈ 2.49 µM) |  |
| O=C(N/N=C/c1cn(-c2ccc([N+](=O)[O-])cc2[N+](=O)[O-])nc1-c1ccccc1Br)c1ccco1 | > 64 | > 64 | > 64 | > 64 | > 64 | > 64 | > 64 | > 64 | > 64 | > 64 | > 64 | > 64 | > 64 | > 64 | 17.5 |
| N=C(N)N/N=C/c1cn(-c2ccccc2)nc1-c1ccc(F)cc1 | 8 (≈ 24.8 µM) | 8 (≈ 24.8 µM) | 16 (≈ 49.6 µM) | > 64 | 8 (≈ 24.8 µM) | > 64 | > 64 | > 64 | > 64 | 8 (≈ 24.8 µM) | 8 (≈ 24.8 µM) | 8 (≈ 24.8 µM) | 16 (≈ 49.6 µM) | 16 (≈ 49.6 µM) | 61.4 |
| CCn1cc(C(=O)O)c(=O)c2cc(F)c(N3CCNCC3)cc21 [NORFLOXACIN] |  |  |  |  |  |  |  |  |  |  | 8 (≈ 25.1 µM) | 4 (≈ 12.5 µM) | > 64 | > 64 |  |
| N=C(N)N/N=C/c1cn(-c2ccc([N+](=O)[O-])cc2[N+](=O)[O-])nc1-c1ccccc1[N+](=O)[O-] | 16 (≈ 36.4 µM) | 32 (≈ 72.8 µM) | 16 (≈ 36.4 µM) | 32 (≈ 72.8 µM) | 16 (≈ 36.4 µM) | 32 (≈ 72.8 µM) | > 64 | > 64 | 32 (≈ 72.8 µM) | 8 (≈ 18.2 µM) | 16 (≈ 36.4 µM) | 8 (≈ 18.2 µM) | 16 (≈ 36.4 µM) | 32 (≈ 72.8 µM) | 58.3 |
